In ChEMBL document CHEMBL1132220 (J Med Chem, 1999):
pKi: −log10 of the molar value. Bridge positions count the residues as written; N and C are the ends. Square brackets hold non-standard residues; d marks the D form. Peptide text beside a SMILES is read from it. dPhe(4-F) = N[C@H](Cc1ccc(F)cc1)C(=O)O; 2Nal = N[C@@H](Cc1ccc2ccccc2c1)C(=O)O; Bta = N[C@@H](Cc1csc2ccccc12)C(=O)O; 3Pal = N[C@@H](Cc1cccnc1)C(=O)O; Tle = CC(C)(C)[C@H](N)C(=O)O

Assays:
[1] = target: Somatostatin receptor type 5 (Homo sapiens, UniProt P35346); assay: The compound was tested for binding affinity against human Somatostatin receptor type 5
Chain of Somatostatin receptor type 5 (P35346 whole entry): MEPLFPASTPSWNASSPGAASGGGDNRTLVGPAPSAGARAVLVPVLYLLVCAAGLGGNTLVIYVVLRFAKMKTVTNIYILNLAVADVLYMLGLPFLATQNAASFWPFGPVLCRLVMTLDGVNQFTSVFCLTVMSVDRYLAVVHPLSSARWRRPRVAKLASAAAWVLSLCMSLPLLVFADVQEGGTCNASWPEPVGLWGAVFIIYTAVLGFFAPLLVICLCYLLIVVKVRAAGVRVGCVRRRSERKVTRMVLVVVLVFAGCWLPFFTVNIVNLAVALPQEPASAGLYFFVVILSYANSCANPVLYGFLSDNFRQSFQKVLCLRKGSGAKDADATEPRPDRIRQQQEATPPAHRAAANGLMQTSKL
How it was run: (§1)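 Membranes from CHO-K1 cells transfected with the cloned human receptor. Terminated by filtration on PEI-soaked GF/C filters. Nonspecific binding defined with 1.0 μM SRIF. Mean ± SEM; single values are from one experiment.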

[2] = target: Somatostatin receptor type 1 (Homo sapiens, UniProt P30872); assay: The compound was tested for binding affinity against human Somatostatin receptor type 1; how it was run: as §1
Chain of Somatostatin receptor type 1 (P30872 whole entry): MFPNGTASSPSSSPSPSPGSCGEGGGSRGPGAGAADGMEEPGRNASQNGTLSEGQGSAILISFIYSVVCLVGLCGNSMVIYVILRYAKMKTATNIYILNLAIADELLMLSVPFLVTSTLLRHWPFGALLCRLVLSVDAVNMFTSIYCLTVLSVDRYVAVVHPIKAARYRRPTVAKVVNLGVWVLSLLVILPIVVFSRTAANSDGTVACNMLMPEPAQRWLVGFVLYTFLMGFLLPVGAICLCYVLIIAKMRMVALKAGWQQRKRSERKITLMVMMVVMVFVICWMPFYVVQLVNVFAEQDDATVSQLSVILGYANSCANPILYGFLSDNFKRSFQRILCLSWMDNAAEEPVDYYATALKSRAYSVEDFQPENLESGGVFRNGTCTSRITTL

[3] = target: Somatostatin receptor type 3 (Homo sapiens, UniProt P32745); assay: The compound was tested for binding affinity against human Somatostatin receptor type 3
Chain of Somatostatin receptor type 3 (P32745 whole entry): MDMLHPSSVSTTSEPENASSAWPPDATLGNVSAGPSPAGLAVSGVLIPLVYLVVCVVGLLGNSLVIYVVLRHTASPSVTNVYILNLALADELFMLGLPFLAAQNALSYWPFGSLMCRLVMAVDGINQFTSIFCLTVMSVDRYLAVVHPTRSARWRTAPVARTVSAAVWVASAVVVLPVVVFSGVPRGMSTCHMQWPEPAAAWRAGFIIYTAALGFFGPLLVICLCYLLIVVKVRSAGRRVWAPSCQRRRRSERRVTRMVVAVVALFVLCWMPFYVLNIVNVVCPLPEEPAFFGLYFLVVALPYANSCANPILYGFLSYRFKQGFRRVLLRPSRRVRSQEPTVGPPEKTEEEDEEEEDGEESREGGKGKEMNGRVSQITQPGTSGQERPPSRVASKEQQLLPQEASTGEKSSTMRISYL
How it was run: (§2)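 CHO-K1 cells stably transfected (calcium phosphate) with cloned human sst3 or sst4. Membranes made in ice-cold 50 mM Tris-HCl, resuspended in 10 mM Tris-HCl, then incubated 30 min at 37 °C with 0.05 nM [125I]Tyr11-SRIF in HEPES pH 7.4 with BSA, MgCl2 and protease inhibitors. Filtered on GF/C; nonspecific binding with 1.0 µM SRIF. Mean ± SEM, or one experiment.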

[4] = target: Somatostatin receptor type 4 (Homo sapiens, UniProt P31391); assay: The compound was tested for binding affinity against human Somatostatin receptor type 4; how it was run: as §2
Chain of Somatostatin receptor type 4 (P31391 whole entry): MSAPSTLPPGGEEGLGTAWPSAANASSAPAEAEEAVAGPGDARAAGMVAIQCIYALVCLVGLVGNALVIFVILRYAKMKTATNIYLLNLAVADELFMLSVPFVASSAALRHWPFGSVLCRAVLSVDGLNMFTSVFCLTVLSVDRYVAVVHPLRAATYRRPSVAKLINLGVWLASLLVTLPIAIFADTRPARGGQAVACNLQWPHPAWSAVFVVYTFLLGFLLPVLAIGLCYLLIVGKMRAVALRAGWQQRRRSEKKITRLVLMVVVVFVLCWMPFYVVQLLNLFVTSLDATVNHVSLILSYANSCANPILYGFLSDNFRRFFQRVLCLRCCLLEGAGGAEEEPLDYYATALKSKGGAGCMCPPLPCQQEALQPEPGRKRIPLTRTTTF

[5] = target: Somatostatin receptor type 2 (Homo sapiens, UniProt P30874); assay: The compound was tested for binding affinity against human Somatostatin receptor type 2
Chain of Somatostatin receptor type 2 (P30874 whole entry): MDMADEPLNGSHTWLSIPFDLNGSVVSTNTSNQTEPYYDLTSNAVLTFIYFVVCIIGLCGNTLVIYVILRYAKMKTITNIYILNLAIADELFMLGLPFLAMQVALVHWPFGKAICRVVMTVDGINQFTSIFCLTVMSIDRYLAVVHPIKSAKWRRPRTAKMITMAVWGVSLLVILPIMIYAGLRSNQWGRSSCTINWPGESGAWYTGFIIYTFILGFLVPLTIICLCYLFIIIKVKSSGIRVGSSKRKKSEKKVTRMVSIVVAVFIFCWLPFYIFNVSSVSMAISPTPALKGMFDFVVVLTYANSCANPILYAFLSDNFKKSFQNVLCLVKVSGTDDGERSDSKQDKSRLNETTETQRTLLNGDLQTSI
How it was run: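 Membranes from CHO-K1 cells transfected with the cloned human sst2. Incubated 30 min at 37 °C with 0.05 nM [125I]MK-678 in HEPES pH 7.4 with BSA, MgCl2, Trasylol, bacitracin and PMSF. Filtration on PEI-soaked GF/C filters. Nonspecific binding defined with 1.0 μM SRIF. Mean ± SEM; single values are from one experiment.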

Compound `CC(C)[C@@H]1NC(=O)[C@H](CCCCN)NC(=O)[C@@H](Cc2c[nH]c3ccccc23)NC(=O)[C@H](Cc2cccnc2)NC(=O)[C@H](NC(=O)[C@@H](N)Cc2ccc(F)cc2)CSSC[C@@H](C(=O)N[C@@H](Cc2ccc3ccccc3c2)C(N)=O)NC1=O` has a pKi [1] of 6.54, a pKi [2] of 6.32 and a pKi [3] of 6.57. It also gave a pKi [4] of less than 6.00 and a pKi [5] of 7.46.
In the case of `NCCCC[C@@H]1NC(=O)[C@@H](Cc2c[nH]c3ccccc23)NC(=O)[C@H](Cc2cccnc2)NC(=O)[C@H](NC(=O)[C@@H](N)Cc2ccc3ccccc3c2)CSSC[C@@H](C(=O)N[C@@H](Cc2ccc3ccccc3c2)C(N)=O)NC(=O)CNC1=O`, the pKi [1] was 6.42, the pKi [2] was 6.38 and the pKi [3] was 6.72. It also gave a pKi [4] of 5.80 and a pKi [5] of 6.79.
Compound `CC(C)[C@@H]1NC(=O)[C@H](CCCCN)NC(=O)[C@@H](Cc2c[nH]c3ccccc23)NC(=O)[C@H](Cc2cccnc2)NC(=O)[C@H](NC(=O)[C@@H](N)Cc2ccc3ccccc3c2)CSSC[C@@H](C(=O)N[C@@H](Cc2ccc(F)cc2)C(N)=O)NC1=O` has a pKi [1] of 6.42, a pKi [2] of 5.97 and a pKi [3] of 6.78. It also gave a pKi [4] of less than 6.00 and a pKi [5] of 7.16.
With `CC(C)[C@H]1NC(=O)[C@H](CCCCN)NC(=O)[C@@H](Cc2c[nH]c3ccccc23)NC(=O)[C@H](Cc2c[nH]cn2)NC(=O)C(NC(=O)[C@@H](N)Cc2cccc(F)c2)CSSCC(C(=O)N[C@@H](Cc2cccc(F)c2)C(N)=O)NC1=O` (stereo in doubt) the pKi [1] was 6.13, the pKi [2] was 7.22 and the pKi [3] was 6.40. For the same compound, the pKi [4] was less than 6.00 and the pKi [5] was 6.99.
In the case of `CC(C)(C)[C@@H]1NC(=O)[C@H](CCCCN)NC(=O)[C@@H](Cc2c[nH]c3ccccc23)NC(=O)[C@H](Cc2cccnc2)NC(=O)[C@H](NC(=O)[C@H](N)Cc2ccc(Cl)cc2)CSSC[C@@H](C(=O)N[C@H](Cc2ccc(Cl)cc2)C(N)=O)NC1=O`, the pKi [1] was 6.82, the pKi [2] was less than 6.00 and the pKi [3] was 5.92. The pKi [4] was 5.54 and the pKi [5] was 7.25.
`CC(C)(C)[C@@H]1NC(=O)[C@H](CCCCN)NC(=O)[C@@H](Cc2c[nH]c3ccccc23)NC(=O)[C@H](Cc2cccnc2)NC(=O)[C@H](NC(=O)[C@@H](N)Cc2ccc3ccccc3c2)CSSC[C@@H](C(=O)N[C@@H](Cc2ccc3ccccc3c2)C(N)=O)NC1=O` (H-[2Nal][dC][3Pal][dW]K[Tle]C[2Nal]-NH2; disulfide 2-7) was tested, and the pKi [1] was 6.20, the pKi [2] was less than 6.00 and the pKi [3] was 6.43. The pKi [4] was 6.84 and the pKi [5] was 7.46.
For `CC(C)[C@@H]1NC(=O)[C@H](CCCCN)NC(=O)[C@@H](Cc2c[nH]c3ccccc23)NC(=O)[C@H](Cc2cccnc2)NC(=O)[C@H](NC(=O)[C@@H](N)Cc2ccc(Cl)cc2)CSSC[C@@H](C(=O)N[C@@H](Cc2ccc3ccccc3c2)C(N)=O)NC1=O`, the pKi [1] was 6.62, the pKi [2] was less than 6.00 and the pKi [3] was 7.07. The pKi [4] was 5.80 and the pKi [5] was 7.60.
`CC(C)(C)C[C@@H]1NC(=O)[C@H](CCCCN)NC(=O)[C@@H](Cc2c[nH]c3ccccc23)NC(=O)[C@H](Cc2cccnc2)NC(=O)C(NC(=O)[C@@H](N)Cc2ccc(Cl)cc2)CSSCC(C(=O)N[C@@H](Cc2ccc3ccccc3c2)C(N)=O)NC1=O` (stereo in doubt) showed a pKi [1] of 6.96, a pKi [2] of 6.62 and a pKi [3] of 6.76. The pKi [5] was 6.78.
For `CC(C)[C@@H]1NC(=O)[C@H](CCCCN)NC(=O)[C@@H](Cc2c[nH]c3ccccc23)NC(=O)[C@H](Cc2cccnc2)NC(=O)[C@H](NC(=O)[C@H](N)Cc2ccc(F)cc2)CSSC[C@@H](C(=O)N[C@H](Cc2ccc(F)cc2)C(N)=O)NC1=O`, the pKi [1] was 6.16, the pKi [2] was less than 6.00 and the pKi [3] was 6.08. The pKi [4] was less than 6.00 and the pKi [5] was 6.97.
`CC(C)[C@H]1NC(=O)[C@H](CCCCN)NC(=O)[C@@H](Cc2c[nH]c3ccccc23)NC(=O)[C@H](Cc2c[nH]cn2)NC(=O)C(NC(=O)[C@@H](N)Cc2c(F)c(F)c(F)c(F)c2F)CSSCC(C(=O)N[C@@H](Cc2c(F)c(F)c(F)c(F)c2F)C(N)=O)NC1=O` (stereo in doubt) showed a pKi [1] of 6.03, a pKi [2] of 7.16 and a pKi [3] of 6.91. The pKi [4] was less than 6.00 and the pKi [5] was 6.20.
`CC(C)[C@@H]1NC(=O)[C@H](CCCCN)NC(=O)[C@@H](Cc2c[nH]c3ccccc23)NC(=O)[C@H](Cc2ccc(O)c(I)c2)NC(=O)C(NC(=O)[C@@H](N)Cc2ccc3ccccc3c2)CSSCC(C(=O)N[C@@H](Cc2ccc3ccccc3c2)C(N)=O)NC1=O` (stereo in doubt) gave a pKi [1] of 6.33, a pKi [2] of less than 6.00 and a pKi [3] of 6.32. For the same compound, the pKi [4] was less than 6.00 and the pKi [5] was 6.71.
Compound `CC(C)(C)[C@@H]1NC(=O)[C@H](CCCCN)NC(=O)[C@@H](Cc2c[nH]c3ccccc23)NC(=O)[C@H](Cc2cccnc2)NC(=O)[C@H](NC(=O)[C@H](N)Cc2ccc(F)cc2)CSSC[C@@H](C(=O)N[C@@H](Cc2ccc3ccccc3c2)C(N)=O)NC1=O` (H-[dPhe(4-F)][dC][3Pal][dW]K[Tle]C[2Nal]-NH2; disulfide 2-7) has a pKi [1] of 6.59, a pKi [2] of less than 6.00 and a pKi [3] of 6.26. It also gave a pKi [4] of 6.05 and a pKi [5] of 6.88.
`CC(C)[C@@H]1NC(=O)[C@H](CCCCN)NC(=O)[C@@H](Cc2c[nH]c3ccccc23)NC(=O)[C@H](Cc2cccnc2)NC(=O)[C@H](NC(=O)[C@@H](N)Cc2ccc3ccccc3c2)CSSC[C@@H](C(=O)N[C@@H](Cc2ccc3ccccc3c2)C(N)=O)NC1=O` gave a pKi [1] of 6.28, a pKi [2] of 6.46 and a pKi [3] of 6.77. The pKi [4] was less than 6.00 and the pKi [5] was 7.09.
In the case of `CC(C)[C@@H]1NC(=O)[C@H](CCCCN)NC(=O)[C@@H](Cc2c[nH]c3ccccc23)NC(=O)[C@H](Cc2csc3ccccc23)NC(=O)[C@H](NC(=O)[C@@H](N)Cc2ccc3ccccc3c2)CSSC[C@@H](C(=O)N[C@@H](Cc2ccc3ccccc3c2)C(N)=O)NC1=O` (H-[2Nal][dC][Bta][dW]KVC[2Nal]-NH2; disulfide 2-7), the pKi [1] was 5.85, the pKi [2] was less than 6.00 and the pKi [3] was 6.15. The pKi [4] was less than 6.00 and the pKi [5] was 6.38.
`CC(C)[C@@H]1NC(=O)[C@H](CCCCN)NC(=O)[C@@H](Cc2c[nH]c3ccccc23)NC(=O)[C@H](Cc2cccnc2)NC(=O)[C@H](NC(=O)[C@@H](N)Cc2ccc(C#N)cc2)CSSC[C@@H](C(=O)N[C@@H](Cc2ccc(C#N)cc2)C(N)=O)NC1=O` was tested, and the pKi [1] was 6.52, the pKi [2] was less than 6.00 and the pKi [3] was 6.99. The pKi [4] was less than 6.00 and the pKi [5] was 7.00.
With `CC[C@H](C)[C@@H]1NC(=O)[C@H](CCCCN)NC(=O)[C@@H](Cc2c[nH]c3ccccc23)NC(=O)[C@H](Cc2ccc(O)cc2)NC(=O)[C@H](NC(=O)[C@@H](N)Cc2ccc(-c3ccccc3)cc2)CSSC[C@@H](C(=O)N[C@@H](Cc2ccc(-c3ccccc3)cc2)C(N)=O)NC1=O` the pKi [1] was 6.16, the pKi [2] was less than 6.00 and the pKi [3] was 5.87. For the same compound, the pKi [4] was less than 6.00 and the pKi [5] was 5.65.
`CC(C)[C@@H]1NC(=O)[C@H](CCCCN)NC(=O)[C@@H](Cc2c[nH]c3ccccc23)NC(=O)[C@H](Cc2ccc(O)cc2)NC(=O)[C@H](NC(=O)[C@@H]2Cc3ccccc3CN2)CSSC[C@@H](C(=O)N2Cc3ccccc3C[C@H]2C(N)=O)NC1=O` gave a pKi [1] of less than 6.00, a pKi [2] of 5.99 and a pKi [3] of 6.10. For the same compound, the pKi [4] was less than 6.00 and the pKi [5] was 6.46.
Work on `CC(C)(C)[C@@H]1NC(=O)[C@H](CCCCN)NC(=O)[C@@H](Cc2c[nH]c3ccccc23)NC(=O)[C@H](Cc2cccnc2)NC(=O)[C@H](NC(=O)[C@@H](N)Cc2ccc(Cl)cc2)CSSC[C@@H](C(=O)N[C@@H](Cc2ccc(Cl)cc2)C(N)=O)NC1=O` yielded a pKi [2] of less than 6.00, a pKi [3] of 7.24 and a pKi [4] of 5.79. The pKi [5] was 7.72.
`C[C@@H](O)[C@@H]1NC(=O)[C@H](CCCCN)NC(=O)[C@@H](Cc2c[nH]c3ccccc23)NC(=O)[C@H](Cc2ccccc2)NC(=O)[C@H](NC(=O)[C@@H](N)Cc2ccc(Cl)cc2)CSSC[C@@H](C(=O)N[C@@H](Cc2ccc3ccccc3c2)C(N)=O)NC1=O` gave a pKi [2] of 6.35, a pKi [3] of 6.54 and a pKi [4] of less than 6.00. The pKi [5] was 7.29.
`CC(C)[C@@H]1NC(=O)[C@H](CCCCN)NC(=O)[C@@H](Cc2c[nH]c3ccccc23)NC(=O)[C@H](Cc2ccccn2)NC(=O)[C@H](NC(=O)[C@@H](N)Cc2c(F)c(F)c(F)c(F)c2F)CSSC[C@@H](C(=O)N[C@@H](Cc2c(F)c(F)c(F)c(F)c2F)C(N)=O)NC1=O` gave a pKi [1] of 6.04, a pKi [2] of 6.25 and a pKi [3] of 6.77. The pKi [5] was less than 6.00.
With `CC(C)[C@@H]1NC(=O)[C@H](CCCCN)NC(=O)[C@@H](Cc2c[nH]c3ccccc23)NC(=O)[C@@H](Cc2ccccn2)NC(=O)[C@H](NC(=O)[C@@H](N)Cc2c(F)c(F)c(F)c(F)c2F)CSSC[C@@H](C(=O)N[C@@H](Cc2c(F)c(F)c(F)c(F)c2F)C(N)=O)NC1=O` the pKi [1] was 5.86, the pKi [2] was 7.47 and the pKi [3] was 7.03. It also gave a pKi [5] of 6.16.
Compound `C[C@@H](O)[C@@H]1NC(=O)[C@H](CCCCN)NC(=O)[C@@H](Cc2c[nH]c3ccccc23)NC(=O)[C@@H](Cc2cccnc2)NC(=O)C(NC(=O)[C@@H](N)Cc2ccc(Cl)cc2)CSSCC(C(=O)N[C@@H](Cc2ccc3ccccc3c2)C(N)=O)NC1=O` (stereo in doubt) has a pKi [4] of less than 6.00.
`C[C@@H](O)[C@@H]1NC(=O)[C@H](CCCCN)NC(=O)[C@@H](Cc2c[nH]c3ccccc23)NC(=O)[C@H](Cc2ccccn2)NC(=O)C(NC(=O)[C@@H](N)Cc2ccc(Cl)cc2)CSSCC(C(=O)N[C@@H](Cc2ccc3ccccc3c2)C(N)=O)NC1=O` (stereo in doubt) was tested, and the pKi [1] was 6.69, the pKi [2] was 5.77 and the pKi [3] was 6.97. For the same compound, the pKi [5] was 6.63.
